Residue numbers refer to the chain shown, from its start.
Legend:
Type in all cases: binding
[1] = molecular target: T1, hOTC (human ornithine transcarbamylase) (Homo sapiens, UniProt P00480, C303A); test: microscale thermophoresis, label-free
T1 sequence (P00480 33-354 C303A): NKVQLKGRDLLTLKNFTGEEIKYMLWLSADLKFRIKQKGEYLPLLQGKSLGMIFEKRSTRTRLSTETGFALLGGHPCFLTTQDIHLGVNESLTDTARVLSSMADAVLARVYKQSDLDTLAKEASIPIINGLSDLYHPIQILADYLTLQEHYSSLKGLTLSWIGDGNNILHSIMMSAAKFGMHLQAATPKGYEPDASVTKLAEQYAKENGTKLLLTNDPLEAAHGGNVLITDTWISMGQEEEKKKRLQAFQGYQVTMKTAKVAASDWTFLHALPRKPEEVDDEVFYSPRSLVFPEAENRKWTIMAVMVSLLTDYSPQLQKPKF
Outline: (§1)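 His-tagged human OTC (WT or variants) expressed in BL21(DE3) Tuner cells with pGro7 chaperones and purified by one-step nickel chromatography. Ligand: substrate CP, serially diluted. Protein was diluted to 500 nM in 50 mM HEPES, 150 mM NaCl, 0.05% Tween, 2 mM EDTA, then mixed with CP to 250 nM final. Incubated ≥5 min at room temperature. Kd was measured by label-free MST on intrinsic tryptophan fluorescence.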

[2] = molecular target: T2, hOTC (human ornithine transcarbamylase) (Homo sapiens, UniProt P00480, H302L); test: microscale thermophoresis, label-free
T2 sequence (P00480 33-354 H302L): T1 sequence (P00480 33-354 C303A) with H270L, A271C
Outline: as §1

[3] = molecular target: T3, hOTC (human ornithine transcarbamylase) (Homo sapiens, UniProt P00480, H107N); test: microscale thermophoresis, label-free
T3 sequence (P00480 33-354 H107N): T1 sequence (P00480 33-354 C303A) with H75N, A271C
Outline: as §1

[4] = molecular target: T4, hOTC (human ornithine transcarbamylase) (Homo sapiens, UniProt P00480, D263A); test: microscale thermophoresis, label-free
T4 sequence (P00480 33-354 D263A): T1 sequence (P00480 33-354 C303A) with D231A, A271C
Outline: as §1

[5] = molecular target: T5, hOTC (human ornithine transcarbamylase) (Homo sapiens, UniProt P00480, D263N); test: microscale thermophoresis, label-free
T5 sequence (P00480 33-354 D263N): T1 sequence (P00480 33-354 C303A) with D231N, A271C
Outline: as §1

[6] = molecular target: T6, hOTC (human ornithine transcarbamylase) (Homo sapiens, UniProt P00480); test: microscale thermophoresis, label-free
T6 sequence (P00480 33-354): T1 sequence (P00480 33-354 C303A) with A271C

[7] = molecular target: T6, hOTC (human ornithine transcarbamylase); test: thermal shift assay; conditions: 10 mM L-norvaline with carbamoyl phosphate present; 4 µM enzyme; storage buffer

| Kd [1] | Kd [2] | Kd [3] | Kd [4] | Kd [5] | Kd [6] | Tm increase relative to CP alone [7] | Structure (SMILES) |
| --- | --- | --- | --- | --- | --- | --- | --- |
| 190 nM | 110 µM | 25 µM | 430 nM | 320 nM | 230 nM |  | NC(=O)OP(=O)(O)O [CP, carbamoyl phosphate] |
|  |  |  |  |  |  | 2 °C | CCC[C@H](N)C(=O)O [NVA, L-norvaline] |

Source: paper PMC11256359 (Biochemistry, 2024)
